Screening results: PubChem BioAssay, Sanford-Burnham Center for Chemical Genomics
Compounds with a hit are over-represented: about 0.77% of the library has one in this group of screens.
hIAP block: human IAP inhibition; inhibition, % at 10 µM; 330,000 compounds, 0.12% hits; purified IAP, CDP-Star luminescence, 30 min;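 active = inhibition reaching a set limit with compound at 10 µM in the primary screen, cut at about 35% in these data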;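 also: plate controls were DMSO wells with enzyme for no effect and no-enzyme buffer wells for full effect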
Target sequence (P09923 whole entry, looked up): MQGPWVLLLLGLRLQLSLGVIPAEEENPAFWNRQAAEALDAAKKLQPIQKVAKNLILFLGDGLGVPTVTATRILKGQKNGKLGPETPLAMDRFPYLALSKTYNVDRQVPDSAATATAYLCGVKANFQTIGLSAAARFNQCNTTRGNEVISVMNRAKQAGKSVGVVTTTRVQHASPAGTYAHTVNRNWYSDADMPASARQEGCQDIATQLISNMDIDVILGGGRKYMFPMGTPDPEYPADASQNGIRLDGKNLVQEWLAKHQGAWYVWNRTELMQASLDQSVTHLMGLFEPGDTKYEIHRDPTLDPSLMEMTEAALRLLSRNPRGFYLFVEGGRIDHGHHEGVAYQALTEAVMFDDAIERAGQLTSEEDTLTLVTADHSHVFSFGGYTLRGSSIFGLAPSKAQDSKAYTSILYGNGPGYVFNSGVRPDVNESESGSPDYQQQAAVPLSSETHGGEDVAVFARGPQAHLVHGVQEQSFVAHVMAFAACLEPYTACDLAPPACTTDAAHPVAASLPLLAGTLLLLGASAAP
bIAP activator: increases bovine intestinal alkaline phosphatase activity; purified bovine IAP, CDP-star luminescence, 30 min; hits give high values; fold of DMSO-control signal, blank-subtracted; 200,000 compounds, 0.17% hits; activation factor at 20 µM; AID 1016;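 active = activation factor of 2 or more at 20 µM, a signal rise over negative controls twice the positive control's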
mIAP act: mouse IAP activation; muIAP, CDP-Star luminescence, 30 min; hits give high values; 1 = vehicle-only enzyme signal, 0 = enzyme-free wells; 330,000 compounds, 0.24% hits; activation factor at 10 µM; AID 2805;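 active = activation factor of at least 2 at 20 µM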
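also added = chemiluminescent substrate CDP-Star | test system = mouse IAP enzyme | signal = chemiluminescence readout | compound = DMSO-dissolved test compounds | incubation = 30 min at room temperature | benchmarks = DMSO wells, no-enzyme wells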
hIAP activ: human IAP activation. activation factor at 10 µM. purified human IAP, CDP-Star luminescence, 30 min; hits give high values; 1 = vehicle-only enzyme, 0 = enzyme-free background. P09923. 330,000 compounds, 0.16% hits;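 active = activation factor of the enzyme at least 2-fold when tested at 20 µM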
mIAP block: blocks mouse intestinal alkaline phosphatase; 330,000 compounds, 0.2% hits; inhibition, % at 10 µM; purified mouse IAP, CDP-Star luminescence, 30 min;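 active = inhibition of at least 40% at 10 µM in the primary screen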;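 also: plate controls were DMSO with enzyme for no effect and no enzyme wells for full effect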
bIAP inh: intestinal alkaline phosphatase (bovine) inhibition; 190,000 tested, under 10 active; purified bovine IAP, CDP-star luminescence, 30 min; inhibition, % at 20 µM;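 active = over 50% inhibition of intestinal alkaline phosphatase at 20 µM in the single-dose screen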
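System: purified bovine intestinal alkaline phosphatase (IAP) enzyme; Input: IAP diluted 1/65,000,000 in the well; Measured by: CDP-star luminescence signal; Compound dosing: 20 µM single dose; Incubation: 30 min reaction at room temperature.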
Numbers without * were called inactive; i = inactive; nt = no result shown.

SMILES	hIAP block	bIAP activator	mIAP act	hIAP activ	mIAP block	bIAP inh
Cc1cccc(NC(=O)c2cnccn2)c1	-0.3	nt	1.07	1	-6.7	nt
CN(C)c1ccc(C2Nc3ccccc3C(=O)N2NS(C)(=O)=O)cc1 (centres undefined)	-8.7	nt	0.966	1.09	3.4	nt
COc1ccc(CNC(=O)CSCc2cnn(-c3ccccc3)c2-n2cccc2)cc1	-14.7	2.5*	1.05	1.15	-4.8	-146.5
COc1ccccc1CNC(=O)CSCc1cnn(-c2ccccc2)c1-n1cccc1	-3.1	3.6*	1.08	1.03	-7.9	-257.6
O=C1S/C(=C\C=C\c2ccco2)C(=O)N1c1ccc(O)cc1	1.1	1.6	0.201	0.989	79.9*	-59.4
CCC(C)c1ccc(C(C)NC(=S)NCc2ccc(F)cc2)cc1 (centres undefined)	-8.9	nt	2.57*	1.09	-157.3	nt
Cc1cccc(NC(=S)NCCC(c2ccccc2)c2ccccc2)c1	-0.9	0.9	7.57*	1.01	i	9.6
CC1CCN(C(C(=O)Nc2ccc3c(c2)OCO3)c2ccccc2)CC1 (centres undefined)	16.7	2.7*	1.19	0.833	-18.5	-166.8
CCOc1ccc(C(C)NC(=S)NCc2ccc(Cl)cc2)cc1 (centres undefined)	-15.8	1.1	4.01*	1.16	-301.2	-7.5
CCN(CC)c1ccc2cc(-c3nc4ccccc4n3C)c(=O)oc2c1	nt	2.6*	nt	nt	nt	-157.8
CSc1nc(-c2ccco2)nn1S(=O)(=O)c1ccccc1	9.2	0.9	0.991	0.908	0.9	9.0
C/C(=N\Nc1cccc2cccnc12)c1ccccn1	-106.4	1.2	0.904	2.06*	9.6	-17.0
COc1ccc(NC(=O)CN(c2ccccc2F)S(=O)(=O)c2ccc(C)cc2)c(OC)c1	-8.7	nt	1.13	1.09	-13.1	nt
CC(=O)c1ccc(N=Nc2ccc(N(C)C)cc2)cc1	-16.2	0.9	0.966	1.16	3.4	9.9
COc1ccccc1CNC(=S)Nc1ccc(S(N)(=O)=O)cc1	15.6	nt	1.08	0.844	-7.9	nt
Fc1ccc(C2CC(c3cccs3)=NN2c2ccccc2)cc1 (centres undefined)	-44.1	1.7	2.3*	1.44	-129.9	-69.5
N#Cc1ccc(NC(=O)Nc2ccc(Oc3ccc(NC(=O)Nc4ccc(C#N)cc4)cc3)cc2)cc1	-11.9	nt	2.44*	1.12	-144.2	nt
CC(C)(C)n1nc2c(c1NC(=O)c1ccc(Br)o1)CS(=O)C2 (centres undefined)	-2.0	2.6*	0.976	1.02	2.4	-158.1
O=C(NNC(=O)c1cc2ccccc2cc1O)Nc1ccc(Br)cc1	-13.5	nt	0.894	1.14	10.6	nt
O=C(NCCc1ccc(Cl)cc1)Nc1cccc(Cl)c1	-20.9	0.9	2.9*	1.21	-189.6	6.6
COC(=O)N/N=C/c1c(C)nn(-c2cccc(Cl)c2)c1Cl	9.8	3*	0.961	0.902	3.9	-200.8
CCN1C(=O)/C(=C2\C=Cc3ccccc3N2CC)SC1=S	30.2	0.7	0.588	0.698	41.2*	25.3
O=C(c1ccccc1Cl)N1CCC(n2cccc2)CC1	12.9	nt	0.962	0.871	3.8	nt
NC1=NC2(CCC(c3ccccc3)CC2)n2c(nc3ccccc32)N1 (centres undefined)	-42.8	2.9*	1.56	1.43	-56.2	-191.8
CCCN1C2CCCC1CC(NC(=S)Nc1cccc(C)c1)C2 (centres undefined)	-34.6	0.9	1.26	1.35	-26.4	5.4
SMILES	hIAP block	bIAP activator	mIAP act	hIAP activ	mIAP block	bIAP inh
Cc1nn(C(=O)CCC(=O)NCCc2ccccc2)c2ccccc12	13.1	nt	0.955	0.869	4.5	nt
Cc1cc(C)c(NC(=O)CSc2nc3ncc(Br)cc3[nH]2)c(Cl)c1	-53.2	nt	0.903	1.53	9.7	nt
Cc1ccc2[nH]c(=O)c(C(c3nnnn3CCc3ccccc3)N3CCOCC3)cc2c1 (centres undefined)	3.8	1	0.541	0.962	45.9*	3.8
Cc1onc(-c2ccccc2)c1C(=O)NNC(=S)NC(=O)c1ccc(Cl)cc1Cl	-73.2	1.1	0.844	1.73	15.6	-5.0
COc1ccc(-c2csc(Nc3ccc(S(N)(=O)=O)cc3)n2)cc1	-13.3	0.8	1.15	1.13	-14.7	21.4
O=C(Nc1ccccc1C(=O)NC(Cc1ccccc1)C(=O)NC1CCCCCC1)c1ccccc1 (centres undefined)	5.7	1.1	2.29*	0.943	-129.4	-5.7
COc1ccc(C(C(=O)NC2CCCC2)N(Cc2ccc(F)cc2)C(=O)c2ccn[nH]2)cc1OC (centres undefined)	6.6	2.1*	1.63	0.934	-63.4	-113.6
COc1cccc(N2CCN(C(=O)CCCCCNc3nc(=S)[nH]c4ccccc34)CC2)c1	-8.3	1.1	0.903	1.08	9.7	-5.4
COc1ccc(Cl)cc1NC(=O)CN(C)CC(=O)Nc1c(C)n(C)n(-c2ccccc2)c1=O	-1.7	nt	1.14	1.02	-14.4	nt
COc1ccc2c(c1)c1nnc(SCC(=O)N3CCCCC3C)nc1n2C (centres undefined)	nt	1	nt	nt	nt	4.7
COc1ccc(NC(=O)NC23CC4(C)CC(C)(CC(C)(C4)C2)C3)cc1OC	13.1	0.9	3.94*	0.869	-293.5	8.5
COc1cc(NC(=O)[C@@H]2CCCN(S(=O)(=O)c3cccc4cccnc34)C2)cc(OC)c1OC	4.1	nt	1.03	0.959	-3.5	nt
Cc1ccccc1C(=O)NC(CC(C)C)C(=O)OCC(=O)c1c(N)n(C)c(=O)n(C)c1=O (centres undefined)	-7.4	2.1*	1.04	1.07	-3.8	-105.4
CCc1ccc(/C=N/n2c(C)cc(C)c(C#N)c2=O)cc1	-23.8	1.3	0.941	1.24	5.9	-30.0
O=C(CNc1ccc(Br)cc1)NC(=O)NC1CCCCC1	-2.3	nt	0.887	1.02	11.3	nt
COc1ccc(C2=NOC(Cn3nc(-c4ccccc4)cc3C(=O)NCc3cccs3)C2)cc1 (centres undefined)	10.5	nt	2.87*	0.895	-187.2	nt
O=C(CCNC(=O)c1ccccc1)NNC(=O)COc1ccccc1Cl	-38.3	nt	0.945	1.38	5.5	nt
CCOC(=O)C1CCN(S(=O)(=O)c2ccc(Cl)cc2)CC1	0.8	nt	1.03	0.992	-3.5	nt
N#Cc1cccc(NC(=O)CSc2cccc[n+]2[O-])c1	-12.4	nt	1.07	1.12	-7.1	nt
COCCNc1nc(C)c(C(C)=O)s1	-12.4	1.1	0.827	1.12	17.3	-11.9
COc1ccc(NC(=O)N(C)C[C@H]2Oc3ccc(NC(=O)NC4CCCCC4)cc3C(=O)N([C@H](C)CO)C[C@@H]2C)cc1	4.3	nt	2.05*	0.957	-105.4	nt
CN(C(=O)c1ccc(NC(=O)Cc2ccc(NC(=O)C3CCCN(C(=O)CCc4ccccc4)C3)cc2)cc1)C1CC1 (centres undefined)	0.5	nt	1.23	0.995	-23.1	nt
NC(=O)c1cc(S(=O)(=O)N2CCCC2)ccc1OCCOc1ccccc1	-6.6	nt	1.08	1.07	-8.2	nt
COc1ccc(CNC(=S)Nc2ccc(F)c(Cl)c2)cc1	-27.7	0.9	2.62*	1.28	-161.5	10.2
CC(C)COc1ccc(CNC(=S)Nc2ccccc2)cc1Cl	-32.9	nt	2.49*	1.33	-149.3	nt
O=c1ccc2c(-c3ccccc3)c3ccc(O)cc3oc-2c1	14.3	nt	0.811	0.857	18.9	nt
